Data as given in ChEMBL document CHEMBL1145149, “Functionalized pyrrolidines inhibit alpha-mannosidase activity and growth of human glioblastoma and melanoma cells” (J Med Chem, 2005).

How the values were obtained:
[1] = Growth inhibition of glioblastoma cells (LN18) by the compound (200 uM) upon incubation for 48 hours using MTT assay; assay type: functional, Homo sapiens; set-up: unit not given here
Summary of the method: (§1)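 Human glioblastoma cells were kept in DMEM with 4.5 g/L glucose, 5% FCS and antibiotics, then plated for 24-72 h. They were exposed in fresh complete medium for 24, 48 or 72 h to 0, 100, 200 or 300 µM compound, with stocks in methanol/PBS 1:20. MTT at 0.2 mg/mL was present for the final 2 h. Formazan was dissolved in 0.1 N HCl/2-propanol and read at 540 nm. Readings were expressed relative to untreated cells. Triplicate wells.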

[2] = Growth inhibition of glioblastoma cells (LNZ 308 cell) by the compound (300 uM) upon incubation for 24 hours using MTT assay; assay type: functional, Homo sapiens; set-up: unit not given here; summary of the method: as §1
[3] = Growth inhibition of glioblastoma cells (LNZ 308 cell) by the compound (100 uM) upon incubation for 48 hours using MTT assay; assay type: functional, Homo sapiens; set-up: unit not given here; summary of the method: as §1
[4] = Growth inhibition of glioblastoma cells (LN18) by the compound (200 uM) upon incubation for 72 hours using MTT assay; assay type: functional, Homo sapiens; set-up: unit not given here; summary of the method: as §1
[5] = Growth inhibition of glioblastoma cells (LNZ 308 cell) by the compound (100 uM) upon incubation for 24 hours using MTT assay; assay type: functional, Homo sapiens; set-up: unit not given here; summary of the method: as §1
[6] = Growth inhibition of glioblastoma cells (LN18) by the compound (300 uM) after 24 hr using MTT assay; assay type: functional, Homo sapiens; summary of the method: as §1
[7] = Growth inhibition of glioblastoma cells (LN18) by the compound (200 uM) upon incubation for 24 hr using MTT assay; assay type: functional, Homo sapiens; summary of the method: as §1
[8] = Growth inhibition of glioblastoma cells (LNZ 308) by the compound (200 uM) upon incubation for 24 hours using MTT assay; assay type: functional, Homo sapiens; summary of the method: as §1
[9] = Growth inhibition of glioblastoma cells (LNZ 308 cell) by the compound (200 uM) upon incubation for 72 hours using MTT assay; assay type: functional, Homo sapiens; set-up: unit: %; summary of the method: as §1
[10] = Growth inhibition of glioblastoma cells (LNZ 308 cell) by the compound (100 uM) upon incubation for 72 hours using MTT assay; assay type: functional, Homo sapiens; set-up: unit not given here; summary of the method: as §1
[11] = Growth inhibition of glioblastoma cells (LNZ 308 cell) by the compound (200 uM) upon incubation for 48 hours using MTT assay; assay type: functional, Homo sapiens; set-up: unit: %; summary of the method: as §1
[12] = Growth inhibition of glioblastoma cells (LNZ 308 cell) by the compound (300 uM) upon incubation for 72 hours using MTT assay; assay type: functional, Homo sapiens; set-up: unit: %; summary of the method: as §1
[13] = Growth inhibition of glioblastoma cells (LN18) by the compound (300 uM) upon incubation for 72 hr using MTT assay; assay type: functional, Homo sapiens; summary of the method: as §1
[14] = Growth inhibition of glioblastoma cells (LNZ 308 cell) by the compound (300 uM) upon incubation for 48 hours using MTT assay; assay type: functional, Homo sapiens; set-up: unit: %; summary of the method: as §1
[15] = Growth inhibition of glioblastoma cells (LNZ 308 cell) by the compound (200 uM) upon incubation for 24 hours using MTT assay; assay type: functional, Homo sapiens; set-up: unit: %; summary of the method: as §1
[16] = Growth inhibition of glioblastoma cells (LN18) by the compound (100 uM) upon incubation for 72 hours using MTT assay; assay type: functional, Homo sapiens; set-up: unit: %; summary of the method: as §1
[17] = Growth inhibition of glioblastoma cells (LN18) by the compound (100 uM) upon incubation for 48 hours using MTT assay; assay type: functional, Homo sapiens; set-up: unit: %; summary of the method: as §1
[18] = Growth inhibition of glioblastoma cells (LN18) by the compound (300 uM) upon incubation for 48 hr using MTT assay; assay type: functional, Homo sapiens; summary of the method: as §1
[19] = Growth inhibition of glioblastoma cells (LN18) by the compound (200 uM) upon incubation for 24 hours using MTT assay; assay type: functional, Homo sapiens; set-up: unit: %; summary of the method: as §1
[20] = Growth inhibition of glioblastoma cells (LN18) by the compound (100 uM) upon incubation for 24 hours using MTT assay; assay type: functional, Homo sapiens; summary of the method: as §1
[21] = Growth inhibition of glioblastoma cells (LN18) by the compound (300 uM) upon incubation for 72 hours using MTT assay; assay type: functional, Homo sapiens; set-up: unit not given here; summary of the method: as §1
[22] = Growth inhibition of glioblastoma cells (LN18) by the compound (300 uM) upon incubation for 48 hours using MTT assay; assay type: functional, Homo sapiens; set-up: unit: %; summary of the method: as §1
[23] = Growth inhibition of glioblastoma cells (LN18) by the compound (300 uM) upon incubation for 24 hours using MTT assay; assay type: functional, Homo sapiens; set-up: unit not given here; summary of the method: as §1
[24] = Growth inhibition of glioblastoma cells (LNZ 308) by the compound (100 uM) upon incubation for 24 hours using MTT assay; assay type: functional, Homo sapiens; summary of the method: as §1
[25] = target: T1, Alpha-mannosidase (Glycine max) (UniProt Q9SEH8); settings: Prunus dulcis; 1 mM
T1 sequence (whole entry): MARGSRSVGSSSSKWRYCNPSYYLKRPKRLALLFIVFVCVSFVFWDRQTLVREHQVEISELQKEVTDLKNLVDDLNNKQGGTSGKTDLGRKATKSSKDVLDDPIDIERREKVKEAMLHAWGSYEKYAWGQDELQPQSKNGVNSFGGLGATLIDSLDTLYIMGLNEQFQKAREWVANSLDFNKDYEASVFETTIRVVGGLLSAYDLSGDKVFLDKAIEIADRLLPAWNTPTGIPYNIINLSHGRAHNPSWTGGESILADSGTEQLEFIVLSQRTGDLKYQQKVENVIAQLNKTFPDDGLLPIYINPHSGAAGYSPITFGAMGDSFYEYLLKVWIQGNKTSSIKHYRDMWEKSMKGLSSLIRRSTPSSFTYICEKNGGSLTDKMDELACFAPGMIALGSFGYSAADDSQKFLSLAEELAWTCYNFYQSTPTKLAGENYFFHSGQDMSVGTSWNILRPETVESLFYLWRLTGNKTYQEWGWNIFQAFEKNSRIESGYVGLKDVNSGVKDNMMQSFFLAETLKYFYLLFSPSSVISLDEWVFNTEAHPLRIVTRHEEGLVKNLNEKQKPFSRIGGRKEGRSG

[26] = Growth inhibition of glioblastoma cells (LNZ 308) by the compound (300 uM) upon incubation for 24 hours using MTT assay; assay type: functional, Homo sapiens; summary of the method: as §1
[27] = Growth inhibition of glioblastoma cells (LNZ 308) by the compound (100 uM) upon incubation for 72 hours using MTT assay; assay type: functional, Homo sapiens; summary of the method: as §1
[28] = Growth inhibition of glioblastoma cells (LNZ 308) by the compound (300 uM) upon incubation for 48 hours using MTT assay; assay type: functional, Homo sapiens; summary of the method: as §1
[29] = Growth inhibition of glioblastoma cells (LNZ 308) by the compound (100 uM) upon incubation for 48 hours using MTT assay; assay type: functional, Homo sapiens; summary of the method: as §1
[30] = Growth inhibition of glioblastoma cells (LNZ 308) by the compound (200 uM) upon incubation for 48 hours using MTT assay; assay type: functional, Homo sapiens; summary of the method: as §1
[31] = Growth inhibition of glioblastoma cells (LNZ 308) by the compound (300 uM) upon incubation for 72 hours using MTT assay; assay type: functional, Homo sapiens; summary of the method: as §1
[32] = Growth inhibition of glioblastoma cells (LNZ 308) by the compound (200 uM) upon incubation for 72 hours using MTT assay; assay type: functional, Homo sapiens; summary of the method: as §1

Row | SMILES | Growth inhibition [1] | Growth inhibition [2] | Growth inhibition [3] | Growth inhibition [4] | Growth inhibition [5] | Growth inhibition [8] | Growth inhibition [9] | Growth inhibition [10] | Growth inhibition [11] | Growth inhibition [12] | Growth inhibition [14] | Growth inhibition [15] | Growth inhibition [16] | Growth inhibition [17] | Growth inhibition [19] | Growth inhibition [20] | Growth inhibition [21] | Growth inhibition [22] | Growth inhibition [23] | other results
1 | O=C(OCC(NC[C@H]1NC[C@H](O)[C@@H]1O)c1ccccc1)c1cccc(Br)c1 (some centres not stated) | 25 | 17 | 17 | 24 | 5 | 5 | 23 | 13 | 23 | 34 | 31 | 5 | 18 | 21 | – | – | – | – | – | Growth inhibition [6]: 16; Growth inhibition [7]: 10; Growth inhibition [13]: 36; Growth inhibition [18]: 29
2 | O=C(OCC(NC[C@H]1NC[C@H](O)[C@@H]1O)c1ccccc1)c1ccc(Br)cc1 (some centres not stated) | 48 | 87 | 15 | 68 | 11 | – | 56 | 24 | 33 | 96 | 78 | 60 | 31 | 17 | 67 | 5 | 97 | 95 | 92 | –
3 | O=C(OCC(NC[C@H]1NC[C@H](O)[C@@H]1O)c1ccccc1)c1ccccc1F (some centres not stated) | 10 | 23 | 6 | 14 | 0 | – | 17 | 0 | 15 | 26 | 18 | 18 | 3 | 7 | 17 | – | 15 | 8 | 26 | –
4 | OC[C@@H](NC[C@H]1NC[C@H](O)[C@@H]1O)c1ccccc1 | – | – | – | – | – | 4 | – | – | – | – | – | – | – | – | 17 | 0 | – | – | 7 | Growth inhibition [24]: 0; inhibition [25]: 55%; Growth inhibition [26]: 28
5 | O=C(OCC(NC[C@H]1NC[C@H](O)[C@@H]1O)c1ccccc1)c1ccc(F)cc1 (some centres not stated) | 16 | 21 | 10 | 14 | 4 | 16 | 24 | 8 | 18 | 32 | 17 | 16 | 4 | 5 | 22 | – | 31 | 24 | 20 | –
6 | O=C(NCC(NC[C@H]1NC[C@H](O)[C@@H]1O)c1ccccc1)c1cccc(Br)c1 (some centres not stated) | 46 | 50 | 19 | 61 | 2 | 20 | 52 | 43 | 40 | 59 | 42 | 20 | 43 | 20 | 30 | – | 65 | 50 | 52 | –
7 | OC[C@H](NC[C@H]1NC[C@H](O)[C@@H]1O)c1ccccc1 | 26 | – | – | 12 | – | 8 | – | – | – | – | – | – | 15 | 16 | 19 | 13 | 22 | 23 | 22 | Growth inhibition [24]: 0; Growth inhibition [27]: 5; Growth inhibition [28]: 25; Growth inhibition [29]: 19; Growth inhibition [30]: 19; Growth inhibition [31]: 22; Growth inhibition [32]: 13; Growth inhibition [26]: 26
8 | O[C@H]1[C@@H](O)CN[C@@H]1CN[C@@H](COCc1cccc(F)c1)c1ccccc1 | 14 | 34 | 6 | 41 | 2 | 14 | 27 | 6 | 29 | 53 | 56 | 14 | 12 | 6 | 19 | – | 76 | 39 | 27 | –
